Measured values published in ChEMBL document CHEMBL4689842, “EUbOPEN Chemogenomics Library wave 1” (2021).

Tested on: HEK-293T
Assay: Multiplex assay against HEK293T;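 on Population Tubulin-Different-Phenotype (%): share of the cells with healthy nuclei that show this phenotype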
Type: toxicity, cell-based
Conditions: human
Summary of the method: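 Phenotypes for tubulin, mitochondrial mass and membrane permeability are expressed as per cents of healthy-nucleus cells. Cells were stained live at seeding with Hoechst33342, BioTracker Green Microtubule Cytoskeleton Dye, MitoTracker Red and Annexin V Alexa Fluor 680, then imaged after compound addition on a CQ1 microscope at 37°C and 5% CO2. Machine-learning gating in CellPathfinder separated Hoechst high-intensity objects from normal cells, divided normal cells by nuclear state (healthy, pyknosed, fragmented) and divided pyknosed cells into mitotic or apoptotic.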

[1] = 12 h, 1 µM, compound concentration 1 uM, replicate 1
[2] = 12 h, 1 µM, compound concentration 1 uM, replicate 2
[3] = 12 h, 10 µM, compound concentration 10 uM, replicate 1
[4] = 12 h, 10 µM, compound concentration 10 uM, replicate 2
[5] = 24 h, 1 µM, compound concentration 1 uM, replicate 1
[6] = 24 h, 1 µM, compound concentration 1 uM, replicate 2
[7] = 24 h, 10 µM, compound concentration 10 uM, replicate 1
[8] = 24 h, 10 µM, compound concentration 10 uM, replicate 2
[9] = 48 h, 1 µM, compound concentration 1 uM, replicate 1
[10] = 48 h, 1 µM, compound concentration 1 uM, replicate 2
[11] = 48 h, 10 µM, compound concentration 10 uM, replicate 1
[12] = 48 h, 10 µM, compound concentration 10 uM, replicate 2

SMILES: Cl.Cl.Nc1ncnc2c1c(-c1cccc(OCc3ccccc3)c1)cn2[C@H]1C[C@@H](CN2CCC2)C1
- Population Apoptotic (%) [1]: 69%
- Population Fragmented Nuclei (%) [1]: 13%
- Population Healthy Nuclei (%) [1]: 17%
- Population Hoechst High Intensity Objects (%) [1]: 24%
- Population Membrane Permeable-Phenotype (%) [1]: 5%
- Population Mitochondria Different-Phenotype (%) [1]: 94%
- Population Mitotic Cells (%) [1]: 30%
- Population Normal (%) [1]: 75%
- Population Pyknosed Nuclei (%) [1]: 68%
- Population Tubulin-Different-Phenotype (%) [1]: 88%
- Total Cell Count [1]: 270
- Population Apoptotic (%) [2]: 56%
- Population Fragmented Nuclei (%) [2]: 5%
- Population Healthy Nuclei (%) [2]: 23%
- Population Hoechst High Intensity Objects (%) [2]: 10%
- Population Membrane Permeable-Phenotype (%) [2]: 2%
- Population Mitochondria Different-Phenotype (%) [2]: 97%
- Population Mitotic Cells (%) [2]: 43%
- Population Normal (%) [2]: 89%
- Population Pyknosed Nuclei (%) [2]: 71%
- Population Tubulin-Different-Phenotype (%) [2]: 97%
- Total Cell Count [2]: 199
- Population Fragmented Nuclei (%) [3]: 18%
- Population Healthy Nuclei (%) [3]: 12%
- Population Hoechst High Intensity Objects (%) [3]: 20%
- Population Membrane Permeable-Phenotype (%) [3]: 3%
- Population Mitochondria Different-Phenotype (%) [3]: 100%
- Population Normal (%) [3]: 79%
- Population Pyknosed Nuclei (%) [3]: 69%
- Population Tubulin-Different-Phenotype (%) [3]: 84%
- Total Cell Count [3]: 264
- Population Apoptotic (%) [4]: 95%
- Population Fragmented Nuclei (%) [4]: 21%
- Population Healthy Nuclei (%) [4]: 6%
- Population Hoechst High Intensity Objects (%) [4]: 23%
- Population Membrane Permeable-Phenotype (%) [4]: 9%
- Population Mitochondria Different-Phenotype (%) [4]: 81%
- Population Mitotic Cells (%) [4]: 4%
- Population Normal (%) [4]: 77%
- Population Pyknosed Nuclei (%) [4]: 71%
- Population Tubulin-Different-Phenotype (%) [4]: 54%
- Total Cell Count [4]: 213
- Population Apoptotic (%) [5]: 70%
- Population Fragmented Nuclei (%) [5]: 14%
- Population Healthy Nuclei (%) [5]: 18%
- Population Hoechst High Intensity Objects (%) [5]: 25%
- Population Membrane Permeable-Phenotype (%) [5]: 0%
- Population Mitochondria Different-Phenotype (%) [5]: 100%
- Population Mitotic Cells (%) [5]: 29%
- Population Normal (%) [5]: 75%
- Population Pyknosed Nuclei (%) [5]: 67%
- Total Cell Count [5]: 260
- Population Apoptotic (%) [6]: 67%
- Population Fragmented Nuclei (%) [6]: 7%
- Population Healthy Nuclei (%) [6]: 43%
- Population Hoechst High Intensity Objects (%) [6]: 5%
- Population Membrane Permeable-Phenotype (%) [6]: 4%
- Population Mitochondria Different-Phenotype (%) [6]: 93%
- Population Mitotic Cells (%) [6]: 32%
- Population Normal (%) [6]: 94%
- Population Pyknosed Nuclei (%) [6]: 49%
- Population Tubulin-Different-Phenotype (%) [6]: 91%
- Total Cell Count [6]: 213
- Population Apoptotic (%) [7]: 92%
- Population Fragmented Nuclei (%) [7]: 17%
- Population Healthy Nuclei (%) [7]: 9%
- Population Hoechst High Intensity Objects (%) [7]: 22%
- Population Membrane Permeable-Phenotype (%) [7]: 0%
- Population Mitochondria Different-Phenotype (%) [7]: 100%
- Population Mitotic Cells (%) [7]: 7%
- Population Normal (%) [7]: 77%
- Population Pyknosed Nuclei (%) [7]: 73%
- Population Tubulin-Different-Phenotype (%) [7]: 80%
- Total Cell Count [7]: 278
- Population Apoptotic (%) [8]: 100%
- Population Fragmented Nuclei (%) [8]: 23%
- Population Healthy Nuclei (%) [8]: 11%
- Population Hoechst High Intensity Objects (%) [8]: 26%
- Population Membrane Permeable-Phenotype (%) [8]: 5%
- Population Mitochondria Different-Phenotype (%) [8]: 89%
- Population Mitotic Cells (%) [8]: 0%
- Population Normal (%) [8]: 73%
- Population Pyknosed Nuclei (%) [8]: 64%
- Population Tubulin-Different-Phenotype (%) [8]: 68%
- Total Cell Count [8]: 227
- Population Apoptotic (%) [9]: 74%
- Population Fragmented Nuclei (%) [9]: 20%
- Population Healthy Nuclei (%) [9]: 21%
- Population Hoechst High Intensity Objects (%) [9]: 30%
- Population Membrane Permeable-Phenotype (%) [9]: 0%
- Population Mitochondria Different-Phenotype (%) [9]: 97%
- Population Mitotic Cells (%) [9]: 25%
- Population Normal (%) [9]: 70%
- Population Pyknosed Nuclei (%) [9]: 57%
- Population Tubulin-Different-Phenotype (%) [9]: 78%
- Total Cell Count [9]: 250
- Population Apoptotic (%) [10]: 64%
- Population Fragmented Nuclei (%) [10]: 6%
- Population Healthy Nuclei (%) [10]: 71%
- Population Hoechst High Intensity Objects (%) [10]: 11%
- Population Membrane Permeable-Phenotype (%) [10]: 1%
- Population Mitochondria Different-Phenotype (%) [10]: 87%
- Population Mitotic Cells (%) [10]: 35%
- Population Normal (%) [10]: 88%
- Population Pyknosed Nuclei (%) [10]: 22%
- Population Tubulin-Different-Phenotype (%) [10]: 93%
- Total Cell Count [10]: 263
- Population Apoptotic (%) [11]: 93%
- Population Fragmented Nuclei (%) [11]: 25%
- Population Healthy Nuclei (%) [11]: 1%
- Population Hoechst High Intensity Objects (%) [11]: 19%
- Population Membrane Permeable-Phenotype (%) [11]: 0%
- Population Mitochondria Different-Phenotype (%) [11]: 100%
- Population Mitotic Cells (%) [11]: 6%
- Population Normal (%) [11]: 80%
- Population Pyknosed Nuclei (%) [11]: 73%
- Population Tubulin-Different-Phenotype (%) [11]: 33%
- Total Cell Count [11]: 315
- Population Apoptotic (%) [12]: 98%
- Population Fragmented Nuclei (%) [12]: 34%
- Population Healthy Nuclei (%) [12]: 17%
- Population Hoechst High Intensity Objects (%) [12]: 12%
- Population Mitotic Cells (%) [12]: 1%
- Population Normal (%) [12]: 87%
- Population Pyknosed Nuclei (%) [12]: 48%
- Population Tubulin-Different-Phenotype (%) [12]: 88%
- Total Cell Count [12]: 234
